Assay results as given in ChEMBL document CHEMBL2069229, “Terpenylated coumarins as SIRT1 activators isolated from Ailanthus altissima” (J Nat Prod, 2012).
Active and inactive are the calls of the source. No cut-off for these calls is given here.

Biological target: T1, NAD-dependent protein deacetylase sirtuin-1 (Homo sapiens) (UniProt Q96EB6)
T1 sequence (whole entry): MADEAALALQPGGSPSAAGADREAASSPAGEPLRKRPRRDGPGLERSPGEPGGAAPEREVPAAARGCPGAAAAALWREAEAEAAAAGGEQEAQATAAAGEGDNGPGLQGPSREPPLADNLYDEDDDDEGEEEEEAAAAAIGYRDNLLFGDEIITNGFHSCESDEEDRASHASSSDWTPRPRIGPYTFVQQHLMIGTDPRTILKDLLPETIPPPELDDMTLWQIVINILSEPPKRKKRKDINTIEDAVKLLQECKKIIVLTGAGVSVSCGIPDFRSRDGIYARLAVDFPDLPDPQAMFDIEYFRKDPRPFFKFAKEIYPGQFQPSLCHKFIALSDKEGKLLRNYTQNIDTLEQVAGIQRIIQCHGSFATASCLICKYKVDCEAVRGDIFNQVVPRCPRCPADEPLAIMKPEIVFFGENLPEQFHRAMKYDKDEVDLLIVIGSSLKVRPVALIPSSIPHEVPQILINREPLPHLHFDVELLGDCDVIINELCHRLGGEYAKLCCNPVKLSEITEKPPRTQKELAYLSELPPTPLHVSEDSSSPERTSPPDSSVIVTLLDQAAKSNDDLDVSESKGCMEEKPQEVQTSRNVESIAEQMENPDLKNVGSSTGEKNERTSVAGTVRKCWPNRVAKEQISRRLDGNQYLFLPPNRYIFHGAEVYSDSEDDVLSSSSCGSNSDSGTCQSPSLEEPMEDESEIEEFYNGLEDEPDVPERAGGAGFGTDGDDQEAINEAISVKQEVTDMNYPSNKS
Assay: Activation of SIRT1 expressed in HEK293 cells assessed as increase in enzyme deacetylation activity pre-incubated for 10 mins before addition of acetylated p53 peptide substrate and NAD+ by NAD+/NADH assay
Assay type: cell-based
Method in brief: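 Cell-free SIRT1 (0.1 U/mL) with 10 μM NAD+ and 20 μM Ac-p53 peptide in Tris/Cl pH 8.0, NaCl, KCl, MgCl2, BSA buffer. Enzyme–compound premix 10 min at room temperature, then 6 h at ambient temperature. Stopped with NAD/NADH recycling enzyme mix containing 1 mM nicotinamide; absorbance read after 2 h. DMSO and no-enzyme controls.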

Activity	Structure (SMILES)
Dose-dependent effect	COc1cc2ccc(=O)oc2c(OC)c1OC[C@@H](O)[C@](C)(O)CCC=C(C)C
Dose-dependent effect	COc1cc2ccc(=O)oc2c(OC)c1OC[C@H](O)[C@@H](C)[C@@H]1O[C@H]1C=C(C)C
Dose-dependent effect	COc1cc2ccc(=O)oc2c(OC)c1OC[C@@H](O)[C@](C)(O)CC[C@H]1OC1(C)C
Dose-dependent effect	COc1cc2ccc(=O)oc2c(OC)c1OC/C=C(\C)CCC=C(C)C

Biological target: T1, NAD-dependent protein deacetylase sirtuin-1 (Homo sapiens)
Assay: Activation of SIRT1 expressed in HEK293 cells assessed as reduction in p53 transcriptional activity incubated for 12 hrs by luciferase reporter gene assay
Assay type: cell-based
Method in brief: (§1)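 HEK293 cells in DMEM with 10% FBS, plated at 10^5 cells/well. After 24 h, PEI-transfected with PG13-luc (wt p53 sites), myc-p53, flag-SIRT1 and RSV-β-gal. Treated 24 h post-transfection for 12 h. Luciferase normalized to internal control. Triplicate experiments, mean ± SD.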

Activity	Structure (SMILES)
Dose-dependent effect	COc1cc2ccc(=O)oc2c(OC)c1OC[C@@H](O)[C@](C)(O)CCC=C(C)C
Dose-dependent effect	COc1cc2ccc(=O)oc2c(OC)c1OC[C@H](O)[C@@H](C)[C@@H]1O[C@H]1C=C(C)C
Dose-dependent effect	COc1cc2ccc(=O)oc2c(OC)c1OC[C@@H](O)[C@](C)(O)CC[C@H]1OC1(C)C
Dose-dependent effect	COc1cc2ccc(=O)oc2c(OC)c1OC/C=C(\C)CCC=C(C)C

Biological target: T1, NAD-dependent protein deacetylase sirtuin-1 (Homo sapiens)
Assay: Activation of SIRT1 expressed in HEK293 cells assessed as increase in enzyme deacetylation activity at 10 uM using acetylated p53 substrate and NAD+ by bioluminescence assay
Assay type: cell-based
Method in brief: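 Enzyme–compound premix 10 min, then substrate/NAD+ added and run 2 h. Quenched with LDH reagent containing nicotinamide for 1 h. Read by luciferase/FMN-oxidoreductase/decanal luminescence within 15 min. DMSO reaction as positive control, no-enzyme as blank.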

Activity	Structure (SMILES)
Active	COc1cc2ccc(=O)oc2c(OC)c1OC[C@@H](O)[C@](C)(O)CCC=C(C)C
Active	COc1cc2ccc(=O)oc2c(OC)c1OC[C@H](O)[C@@H](C)[C@@H]1O[C@H]1C=C(C)C
Active	COc1cc2ccc(=O)oc2c(OC)c1OC[C@@H](O)[C@](C)(O)CC[C@H]1OC1(C)C
Active	COc1cc2ccc(=O)oc2c(OC)c1OC/C=C(\C)CCC=C(C)C

Biological target: T1, NAD-dependent protein deacetylase sirtuin-1 (Homo sapiens)
Assay: Activation of SIRT1 expressed in HEK293 cells assessed as reduction in p53 transcriptional activity at 10 uM incubated for 12 hrs by luciferase reporter gene assay
Assay type: cell-based
Method in brief: as §1

Activity	Structure (SMILES)
Active	COc1cc2ccc(=O)oc2c(OC)c1OC[C@@H](O)[C@](C)(O)CCC=C(C)C
Active	COc1cc2ccc(=O)oc2c(OC)c1OC[C@H](O)[C@@H](C)[C@@H]1O[C@H]1C=C(C)C
Active	COc1cc2ccc(=O)oc2c(OC)c1OC[C@@H](O)[C@](C)(O)CC[C@H]1OC1(C)C
Active	COc1cc2ccc(=O)oc2c(OC)c1OC/C=C(\C)CCC=C(C)C

Biological target: T1, NAD-dependent protein deacetylase sirtuin-1 (Homo sapiens)
Assay: Activation of SIRT1 expressed in HEK293 cells assessed as increase in NAD to NADH ratio at 20 uM after 12 hrs by NAD+/NADH assay

Activity	Structure (SMILES)
> 50%	COc1cc2ccc(=O)oc2c(OC)c1OC[C@@H](O)[C@](C)(O)CCC=C(C)C
> 50%	COc1cc2ccc(=O)oc2c(OC)c1OC[C@H](O)[C@@H](C)[C@@H]1O[C@H]1C=C(C)C
> 50%	COc1cc2ccc(=O)oc2c(OC)c1OC[C@@H](O)[C@](C)(O)CC[C@H]1OC1(C)C
> 50%	COc1cc2ccc(=O)oc2c(OC)c1OC/C=C(\C)CCC=C(C)C
